The subject of test [1] is Tobacco mosaic virus. In words: Antiviral activity against Tobacco mosaic virus (TMV) inoculated on whole Nicotiana tabacum leaves followed by smearing with 100 ug/mL compound solution on left side of leaves assessed as viral infection curative effect measured 3 to 4 days post viral infection. The format is functional. A digest of the protocol:
(§1)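 Whole growing N. tabacum L. leaves of the same age were dip-inoculated with TMV at 6.0 × 10-3 mg/mL.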

For test [2], the system named is Tobacco mosaic virus. The experiment in a line: Antiviral activity against Tobacco mosaic virus (TMV) pre-treated with 100 ug/mL compound for 30 min followed by inoculation on left side of Nicotiana tabacum leaves assessed as virus inactivation effect measured 3 to 4 days post viral infection. The test is classed as functional. A digest of the protocol:
(§2)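 TMV was mixed with an equal volume of compound solution for 30 min, then inoculated on the left half of N. tabacum L. leaves. A solvent-plus-virus mixture was inoculated on the right half as control. Local lesions were counted 3-4 days after inoculation. Each compound was run in three replicates.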

Test [3] relates to Tobacco mosaic virus. In words: Antiviral activity against Tobacco mosaic virus (TMV) inoculated on fresh tobacco leaves followed by dipping into compound solution for 20 min and measured 72 hr post compound treatment by half-leaf method. The test is classed as functional, organism-based. The procedure, abridged: (§3)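 Half-leaf method. Fresh tobacco leaves at the 5-6 growth stage were inoculated by juice-leaf rubbing with TMV at 5.88 × 10-2 μg/mL. Leaves were cut into halves along the main vein. Each half was immersed for 20 min in compound solution or in double-distilled water, then cultured at 25 °C for 72 h. Each concentration was run at least three times.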

Test [4] concerns Tobacco mosaic virus. The experiment in a line: Antiviral activity against Tobacco mosaic virus (TMV) inoculated on fresh tobacco leaves followed by dipping into compound solution at 5 ug/mL for 20 min and measured 72 hr post compound treatment by half-leaf method. The test is classed as functional. The procedure, abridged: as §3
Test [5] deals with Tobacco mosaic virus. The experiment in a line: Antiviral activity against Tobacco mosaic virus (TMV) inoculated on fresh tobacco leaves followed by dipping into compound solution at 25 ug/mL for 20 min and measured 72 hr post compound treatment by half-leaf method. The format is functional. The procedure, abridged:
as §3

Test [6] concerns Tobacco mosaic virus. The experiment in a line: Antiviral activity against Tobacco mosaic virus (TMV) inoculated on fresh tobacco leaves followed by dipping into compound solution at 50 ug/mL for 20 min and measured 72 hr post compound treatment by half-leaf method. The test is classed as functional. The procedure, abridged: as §3
The test system of test [7] is Tobacco mosaic virus. In words: Antiviral activity against Tobacco mosaic virus (TMV) inoculated on fresh tobacco leaves followed by dipping into compound solution at 100 ug/mL for 20 min and measured 72 hr post compound treatment by half-leaf method. The test is classed as functional. The procedure, abridged:
as §3

In test [8] the test system is Tobacco mosaic virus. In words: Antiviral activity against Tobacco mosaic virus (TMV) inoculated on 100 ug/mL compound smeared Nicotiana tabacum leaves assessed as protective effect against viral infection measured 3 to 4 days post viral infection. The test is classed as functional. The procedure, abridged: (§4)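 N. tabacum L. leaves of the same age were used. Compound solution was smeared on the left half and solvent control on the right half. Leaves were inoculated with TMV 12 h later.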

The subject of test [9] is Tobacco mosaic virus. In words: Antiviral activity against Tobacco mosaic virus (TMV) inoculated on fresh tobacco leaves followed by dipping into compound solution at 40 ug/mL for 20 min and measured 72 hr post compound treatment by half-leaf method. The test is classed as functional. Particulars: for inhibition at 40 µg/mL: Tobacco mosaic virus. The procedure, abridged: as §3

The test system of test [10] is Tobacco mosaic virus. The experiment in a line: Antiviral activity against Tobacco mosaic virus (TMV) inoculated on fresh tobacco leaves followed by dipping into compound solution at 125 ug/mL for 20 min and measured 72 hr post compound treatment by half-leaf method. The test is classed as functional. A digest of the protocol:
as §3

Test [11] deals with Tobacco mosaic virus. In words: Antiviral activity against Tobacco mosaic virus (TMV) inoculated on fresh tobacco leaves followed by dipping into compound solution at 250 ug/mL for 20 min and measured 72 hr post compound treatment by half-leaf method. The format is functional. The procedure, abridged:
as §3

Test [12] deals with Tobacco mosaic virus. The experiment in a line: Antiviral activity against Tobacco mosaic virus (TMV) inoculated on fresh tobacco leaves followed by dipping into compound solution at 500 ug/mL for 20 min and measured 72 hr post compound treatment by half-leaf method. The format is functional. A digest of the protocol: as §3
Test [13] relates to Tobacco mosaic virus. In words: Antiviral activity against Tobacco mosaic virus (TMV) inoculated on whole Nicotiana tabacum leaves followed by smearing with 500 ug/mL compound solution on left side of leaves assessed as viral infection curative effect measured 3 to 4 days post viral infection. The test is classed as functional. A digest of the protocol:
as §1

In test [14] the test system is Tobacco mosaic virus. The experiment in a line: Antiviral activity against Tobacco mosaic virus (TMV) pre-treated with 500 ug/mL compound for 30 min followed by inoculation on left side of Nicotiana tabacum leaves assessed as virus inactivation effect measured 3 to 4 days post viral infection. The format is functional. A digest of the protocol: as §2
Test [15] concerns Tobacco mosaic virus. The experiment in a line: Antiviral activity against Tobacco mosaic virus (TMV) inoculated on 500 ug/mL compound smeared Nicotiana tabacum leaves assessed as protective effect against viral infection measured 3 to 4 days post viral infection. The format is functional. The procedure, abridged:
as §4

In brackets after ≈: the same amount, converted by molar mass. Structures can show the parent of a compound that is named as a salt.

Data on ten compounds can be found in ChEMBL document CHEMBL3046613 (J Agric Food Chem, 2010).

As a reminder, the EC50 is the midpoint of the concentration-response curve. A higher EC50 goes with lower potency in that assay. Usually inhibition stands for how much of the control response was suppressed. `CC1(C)C2CC[C@]1(S(=O)(=O)O)C(=O)C2.COc1cc2c3c(c4cc(OC)c(OC)cc4c2cc1OC)CN1CCCC1C3` (stereo unspecified): the results for the Activity in the test with Tobacco mosaic virus [1], in the test on Tobacco mosaic virus [2] and in the test on Tobacco mosaic virus [8] were 65.5%, 55.6% and 47.7%, respectively. The compound also gave an EC50 with Tobacco mosaic virus [3] of 23.6 µg/mL. Further, the inhibition at 5 µg/mL in the test on Tobacco mosaic virus [4] was determined as 32.3%. Also, the inhibition at 25 µg/mL in the test with Tobacco mosaic virus [5] was found to be 42.4%. Also, in the test on Tobacco mosaic virus [6], 50 µg/mL produced 60.6% inhibition. The same compound registered an inhibition at 100 µg/mL with Tobacco mosaic virus [7] of 73.9%.

Consider `COc1cc(/C=C/C(=O)O)ccc1O.COc1cc2c3c(c4cc(OC)c(OC)cc4c2cc1OC)CN1CCCC1C3` (stereo unspecified), for which the Activity came to 13.8% in the test with Tobacco mosaic virus [1], 51.1% in the test with Tobacco mosaic virus [2] and 45.5% in the test with Tobacco mosaic virus [8]. For the same compound, in the test with Tobacco mosaic virus [3], a half-maximal response (EC50) required 40.3 µg/mL. Moreover, the inhibition at 5 µg/mL with Tobacco mosaic virus [4] was determined as 15.7%. The compound further registered an inhibition at 25 µg/mL in the test with Tobacco mosaic virus [5] of 18.5%. In addition, testing at 50 µg/mL in the test with Tobacco mosaic virus [6] gave an inhibition of 68.5%. The same compound returned an inhibition at 100 µg/mL with Tobacco mosaic virus [7] of 72.2%.

On to `COc1cc2c3c(c4cc(OC)c(OC)cc4c2cc1OC)CN1CCCC1C3.O=C(O)CC(O)(CC(=O)O)C(=O)O` (stereo unspecified), for which the “inhibition (INH)” value in the test with Tobacco mosaic virus [9] came out at 65.2%.

`COc1cc2c3c(c4cc(OC)c(OC)cc4c2cc1OC)CN1CCCC1C3.O=C(O)c1cc(S(=O)(=O)O)ccc1O` (stereo unspecified): the Activity in the test with Tobacco mosaic virus [1] is on record as 62.1%; with Tobacco mosaic virus [2], 42.2%; in the test on Tobacco mosaic virus [8], 38.6%. In the test on Tobacco mosaic virus [3], this compound gave a concentration for a half-maximal effect (EC50) of 21.3 µg/mL. Moreover, at 5 µg/mL the inhibition with Tobacco mosaic virus [4] was 15.6%. Also, at 25 µg/mL the inhibition in the test with Tobacco mosaic virus [5] was 35.7%. In addition, the inhibition at 50 µg/mL in the test on Tobacco mosaic virus [6] was 79.9%. Besides, the inhibition at 100 µg/mL with Tobacco mosaic virus [7] worked out at 92.8%.

Regarding `COc1ccc2c3c(c4cc(OC)c(OC)cc4c2c1)CC1CCCN1C3` (racemic) [(+/-)-ANTOFINE], the Activity with Tobacco mosaic virus [1] worked out at 54.4%; in the test on Tobacco mosaic virus [2] it was 66.3%; in the test on Tobacco mosaic virus [8], 26.7%. Further, the EC50 in the test with Tobacco mosaic virus [3] is under 25 µg/mL. The same compound came in with an inhibition at 5 µg/mL in the test with Tobacco mosaic virus [4] of 56.7%. In addition, the inhibition at 25 µg/mL in the test with Tobacco mosaic virus [5] stood at 68.8%. In addition, the inhibition at 50 µg/mL in the test on Tobacco mosaic virus [6] turned out to be 69.7%. In addition, 100 µg/mL produced 80.7% inhibition with Tobacco mosaic virus [7].

For the compound `COc1ccc2c3c(c4cc(OC)c(OC)cc4c2c1)CN1CCCC1C3` (racemic) [(+/-)-DEOXYTYLOPHORININE], the Activity in the test with Tobacco mosaic virus [1] is listed as 26.1%; in the test on Tobacco mosaic virus [2], 67.4%; in the test on Tobacco mosaic virus [8], 60%. For the same compound, the EC50 in the test with Tobacco mosaic virus [3] is under 25 µg/mL. This compound also gave an inhibition at 40 µg/mL in the test on Tobacco mosaic virus [9] of 79.2%. Moreover, at 25 µg/mL the inhibition in the test with Tobacco mosaic virus [5] was 65%. The compound also showed an inhibition at 50 µg/mL in the test on Tobacco mosaic virus [6] of 66.7%. In the test on Tobacco mosaic virus [7], this compound had an inhibition at 100 µg/mL of 75%.

`CNCC(=O)N[C@@H](CO)C(=O)N[C@H]1[C@H](O)[C@@H](O)[C@H](n2ccc(N)nc2=O)O[C@@H]1C(N)=O` [NINGNANMYCIN] returned an inhibition at 125 µg/mL in the test on Tobacco mosaic virus [10] of 27%. Moreover, in the test with Tobacco mosaic virus [11], the inhibition at 250 µg/mL was 42.1%. 500 µg/mL produced 59.3% inhibition in the test with Tobacco mosaic virus [12]. The values for the Activity with Tobacco mosaic virus [13], in the test with Tobacco mosaic virus [14] and in the test on Tobacco mosaic virus [15] were 23%, 50.5% and 51.3%, respectively. The compound further gave an EC50 in the test with Tobacco mosaic virus [3] of 440 µg/mL (≈ 992 µM). This compound also yielded an inhibition at 25 µg/mL in the test with Tobacco mosaic virus [5] of 28.2%.

For the compound `COc1cc2c3c(c4cc(OC)c(OC)cc4c2cc1OC)CN1CCCC1C3` (stereo unspecified) [TYLOPHORINE 2-HYDROXYSUCCINIC ACID SALT], in the test with Tobacco mosaic virus [9], testing at 40 µg/mL gave an inhibition of 69.1%.

On to `COc1cc2c3c(c4cc(OC)c(OC)cc4c2cc1OC)CN1CCCC1C3.Nc1ccc(S(=O)(=O)O)cc1` (stereo unspecified) [TYLOPHORINE P-AMINOBENZENESULFONIC ACID SALT], for which the Activity was 34.5% in the test with Tobacco mosaic virus [1], 75.6% with Tobacco mosaic virus [2] and 38.6% in the test on Tobacco mosaic virus [8]. Also, the EC50 with Tobacco mosaic virus [3] turned out to be 14.3 µg/mL. The inhibition at 5 µg/mL with Tobacco mosaic virus [4] stood at 31.4%. This compound had an inhibition at 25 µg/mL in the test on Tobacco mosaic virus [5] of 58.8%. The inhibition at 50 µg/mL in the test on Tobacco mosaic virus [6] worked out at 74.3%. This compound also came in with an inhibition at 100 µg/mL in the test on Tobacco mosaic virus [7] of 80.9%.

`COc1cc2c3c(c4cc(OC)c(OC)cc4c2cc1OC)CN1CCCC1C3.O=C(O)c1ccc(O)cc1` (stereo unspecified) [TYLOPHORINE P-HYDROXYBENZOIC ACID SALT]: the Activity was 42.9% with Tobacco mosaic virus [1], 60.9% with Tobacco mosaic virus [2] and 54.9% in the test with Tobacco mosaic virus [8]. For the same compound, the EC50 in the test on Tobacco mosaic virus [3] was 7.7 µg/mL. For the same compound, the inhibition at 5 µg/mL in the test with Tobacco mosaic virus [4] was 50%. In addition, the inhibition at 25 µg/mL in the test with Tobacco mosaic virus [5] is 54.7%. This compound showed an inhibition at 50 µg/mL in the test on Tobacco mosaic virus [6] of 70%. Besides, the inhibition at 100 µg/mL in the test with Tobacco mosaic virus [7] was determined as 84.9%.
